# Measured values as given in ChEMBL document CHEMBL4813946, “Discovery of novel 4-azaaryl-N-phenylpyrimidin-2-amine derivatives as potent and selective FLT3 inhibitors for acute myeloid leukaemia with FLT3 mutations” (Eur J Med Chem, 2021).
# Experiments:
# [1] = biological target: Cyclin-dependent kinase 1/cyclin B1 (Homo sapiens, UniProt P06493); test: Inhibition of CDK1/cyclin B (unknown origin) using histone 1 protein substrate incubated for 120 mins measured after 40 mins incubation under dark by ADP-glo based luminescence assay; assay type: protein-complex assay
# In short: (§1)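 In-house ADP-Glo assay with 2 mM DMSO stocks. Kinases were CDK1/cyclin B at 1 nM, CDK2/cyclin E1 at 10 nM and CDK7/cyclin H/MAT1 at 40 nM. Substrate was histone 1 for CDK1 and CDK2, and a RNA pol II CTD peptide for CDK7. Compound at 8–10 concentrations, 1:3 serial, final DMSO 0.5%. Reactions ran 60–120 min at room temperature, then ADP-Glo reagent 40 min in the dark, then detection reagent 40 min, read by luminescence. Ki was derived from IC50 by Cheng-Prusoff.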
# [2] = biological target: CDK7/Cyclin H/MNAT1 (Homo sapiens, UniProt P50613); test: Inhibition of CDK7/cyclin H/MAT1 (unknown origin) using HYSPTSPSYSPTSPSYSPTSPSKKKK-O substrate incubated for 120 mins measured after 40 mins incubation under dark by ADP-glo based luminescence assay; assay type: protein-complex assay; in short: as §1
# [3] = tested on: MV4-11; test: Antiproliferative activity against human MV4-11 cells incubated for 72 hrs by resazurin assay; assay type: functional
# In short: (§2)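 Cells seeded and pre-incubated 24 h at 37 °C, 5% CO2, then given a five-fold dilution series of compound (from 10 mM DMSO stock) in medium, in triplicate. Resazurin added after 72 h exposure, 4 h in dark at 37 °C. Fluorescence read at 570/585 nm, normalised to DMSO vehicle. GI50 by non-linear regression; mean ± SD of at least two replicates.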
# [4] = biological target: Cyclin-dependent kinase 2/cyclin E1 (Homo sapiens, UniProt P24941); test: Inhibition of CDK2/cyclin E (unknown origin) using histone 1 protein substrate incubated for 120 mins measured after 40 mins incubation under dark by ADP-glo based luminescence assay; assay type: protein-complex assay; in short: as §1
# [5] = biological target: Receptor-type tyrosine-protein kinase FLT3 (Homo sapiens, UniProt P36888, ITD); test: Inhibition of FLT3 ITD mutant (unknown origin) using Glu/Tyr peptide substrate incubated for 80 mins measured after 40 mins incubation under dark by ADP-glo based luminescence assay
# [6] = biological target: T1, Receptor-type tyrosine-protein kinase FLT3 (Homo sapiens, UniProt P36888); test: Inhibition of wild type FLT3 (unknown origin) using Glu/Tyr peptide substrate incubated for 120 mins measured after 40 mins incubation under dark by ADP-glo based luminescence assay
# T1 sequence (P36888 whole entry): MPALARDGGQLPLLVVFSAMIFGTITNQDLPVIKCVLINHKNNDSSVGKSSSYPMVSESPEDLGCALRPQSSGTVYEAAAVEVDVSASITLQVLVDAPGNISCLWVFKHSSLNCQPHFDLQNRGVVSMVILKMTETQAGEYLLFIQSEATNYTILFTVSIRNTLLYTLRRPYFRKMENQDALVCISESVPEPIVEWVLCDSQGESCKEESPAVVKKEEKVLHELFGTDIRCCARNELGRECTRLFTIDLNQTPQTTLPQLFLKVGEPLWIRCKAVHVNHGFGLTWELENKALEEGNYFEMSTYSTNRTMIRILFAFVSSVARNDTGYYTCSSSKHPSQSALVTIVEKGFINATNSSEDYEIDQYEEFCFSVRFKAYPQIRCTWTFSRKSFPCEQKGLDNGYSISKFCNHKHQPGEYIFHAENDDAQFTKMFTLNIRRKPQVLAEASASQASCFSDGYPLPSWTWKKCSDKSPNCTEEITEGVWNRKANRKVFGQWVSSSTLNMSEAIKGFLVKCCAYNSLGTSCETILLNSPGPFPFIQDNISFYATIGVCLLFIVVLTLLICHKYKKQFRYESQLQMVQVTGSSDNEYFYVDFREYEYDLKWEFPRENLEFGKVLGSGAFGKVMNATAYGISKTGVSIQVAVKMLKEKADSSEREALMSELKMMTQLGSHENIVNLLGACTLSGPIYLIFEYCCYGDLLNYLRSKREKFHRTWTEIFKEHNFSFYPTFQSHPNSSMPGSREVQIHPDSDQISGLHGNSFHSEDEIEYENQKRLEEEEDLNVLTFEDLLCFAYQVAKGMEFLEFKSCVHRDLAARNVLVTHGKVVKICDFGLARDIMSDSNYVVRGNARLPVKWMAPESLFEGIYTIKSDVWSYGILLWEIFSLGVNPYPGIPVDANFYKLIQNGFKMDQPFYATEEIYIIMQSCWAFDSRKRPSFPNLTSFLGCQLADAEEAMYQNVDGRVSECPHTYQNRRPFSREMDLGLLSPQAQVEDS
# In short: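 In-house ADP-Glo assay with poly(Glu,Tyr) 4:1 substrate in 40 mM Tris pH 7.5, 20 mM MgCl2, 50 µM DTT, 0.1 mg/mL BSA. Kinase at 20 nM. ADP-Glo reagent 40 min in the dark, detection reagent 30–40 min, then luminescence. Ki was derived from IC50 by Cheng-Prusoff.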
# [7] = biological target: Receptor-type tyrosine-protein kinase FLT3 (Homo sapiens, UniProt P36888, D835Y); test: Inhibition of FLT3 D835Y mutant (unknown origin) incubated for 120 mins by ADP-glo based luminescence assay
# [8] = tested on: NB-4; test: Antiproliferative activity against human NB-4 cells harboring wild type FLT3 assessed as reduction in cell viability after 72 hrs by resazurin assay; assay type: functional; in short: as §2
# [9] = Inhibition of FLT3 Y591-V592insVDFREYEYD mutant (unknown origin) incubated for 120 mins by ADP-glo based luminescence assay; design: species or system Homo sapiens
# [10] = biological target: Receptor-type tyrosine-protein kinase FLT3 (Homo sapiens, UniProt P36888, R595-E596INSEY); test: Inhibition of FLT3 R595_E596insEY mutant (unknown origin) incubated for 120 mins by ADP-glo based luminescence assay
# [11] = Inhibition of FLT3 ITD-NPOS mutant (unknown origin) incubated for 120 mins by ADP-glo based luminescence assay; design: species or system Homo sapiens
# [12] = biological target: Receptor-type tyrosine-protein kinase FLT3 (Homo sapiens, UniProt P36888, F594-R595INSR); test: Inhibition of FLT3 F594_R595insR mutant (unknown origin) incubated for 120 mins by ADP-glo based luminescence assay
# [13] = Antiproliferative activity against human MOLM-13 cells harboring FLT3-ITD mutant assessed as reduction in cell viability after 72 hrs by resazurin assay; assay type: functional; conditions: MOLM-13, 72 h; in short: as §2
# [14] = tested on: K562; test: Antiproliferative activity against human K562 cells harboring FLT3 knockout gene assessed as reduction in cell viability after 72 hrs by resazurin assay; assay type: functional; in short: as §2
# [15] = tested on: Jurkat; test: Antiproliferative activity against human Jurkat cells harboring FLT3 knockout gene assessed as reduction in cell viability after 72 hrs by resazurin assay; assay type: functional; in short: as §2
# [16] = Inhibition of FLT3 ITD-W51 mutant (unknown origin) incubated for 120 mins by ADP-glo based luminescence assay; design: species or system Homo sapiens
# [17] = tested on: MV4-11; test: Antiproliferative activity against human MV4-11 cells harboring FLT3-ITD mutant assessed as reduction in cell viability after 72 hrs by resazurin assay; assay type: functional; in short: as §2
# [18] = tested on: U-937; test: Antiproliferative activity against human U-937 cells harboring wild type/low FLT3 assessed as reduction in cell viability after 72 hrs by resazurin assay; assay type: functional; in short: as §2
# [19] = tested on: THP-1; test: Antiproliferative activity against human THP-1 cells harboring wild type FLT3 assessed as reduction in cell viability after 72 hrs by resazurin assay; assay type: functional; in short: as §2
# Sequence of CDK7/Cyclin H/MNAT1 (P51946 whole entry): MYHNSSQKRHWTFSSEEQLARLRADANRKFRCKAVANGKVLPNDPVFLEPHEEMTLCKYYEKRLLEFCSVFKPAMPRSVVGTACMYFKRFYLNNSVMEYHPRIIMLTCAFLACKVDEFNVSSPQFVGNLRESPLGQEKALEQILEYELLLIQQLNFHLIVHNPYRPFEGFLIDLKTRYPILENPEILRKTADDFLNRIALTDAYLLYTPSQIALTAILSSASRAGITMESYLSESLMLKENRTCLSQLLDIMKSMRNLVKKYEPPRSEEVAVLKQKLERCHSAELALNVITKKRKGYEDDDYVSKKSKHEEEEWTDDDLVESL
# Sequence of CDK7/Cyclin H/MNAT1 (P50613 whole entry): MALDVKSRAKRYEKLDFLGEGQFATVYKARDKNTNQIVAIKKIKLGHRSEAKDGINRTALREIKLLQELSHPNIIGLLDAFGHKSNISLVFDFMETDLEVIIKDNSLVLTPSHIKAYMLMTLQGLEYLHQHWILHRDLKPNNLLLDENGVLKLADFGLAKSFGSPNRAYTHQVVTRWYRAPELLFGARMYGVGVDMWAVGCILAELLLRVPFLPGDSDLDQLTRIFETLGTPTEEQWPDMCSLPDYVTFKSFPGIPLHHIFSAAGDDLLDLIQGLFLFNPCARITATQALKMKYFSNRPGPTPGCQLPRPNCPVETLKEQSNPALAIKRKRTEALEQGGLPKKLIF
# Sequence of CDK7/Cyclin H/MNAT1 (P51948 whole entry, further chain): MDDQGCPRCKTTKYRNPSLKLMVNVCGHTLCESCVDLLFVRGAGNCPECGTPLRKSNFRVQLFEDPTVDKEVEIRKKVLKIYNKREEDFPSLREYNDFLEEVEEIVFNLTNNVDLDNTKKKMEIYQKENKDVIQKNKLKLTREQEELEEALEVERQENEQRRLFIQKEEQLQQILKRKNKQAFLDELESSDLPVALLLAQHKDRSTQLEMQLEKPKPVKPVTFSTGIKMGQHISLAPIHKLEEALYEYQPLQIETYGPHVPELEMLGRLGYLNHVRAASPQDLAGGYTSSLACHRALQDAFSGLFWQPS
# Sequence of Cyclin-dependent kinase 1/cyclin B1 (P06493 whole entry): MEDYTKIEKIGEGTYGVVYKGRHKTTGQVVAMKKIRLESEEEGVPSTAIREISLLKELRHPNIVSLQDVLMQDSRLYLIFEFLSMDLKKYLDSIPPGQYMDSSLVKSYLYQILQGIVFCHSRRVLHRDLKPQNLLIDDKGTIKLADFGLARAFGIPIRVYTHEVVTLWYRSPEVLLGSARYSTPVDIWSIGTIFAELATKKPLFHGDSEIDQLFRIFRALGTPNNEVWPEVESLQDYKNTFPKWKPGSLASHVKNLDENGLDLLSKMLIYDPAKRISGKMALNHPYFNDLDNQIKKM
# Sequence of Cyclin-dependent kinase 1/cyclin B1 (P14635 whole entry, further chain): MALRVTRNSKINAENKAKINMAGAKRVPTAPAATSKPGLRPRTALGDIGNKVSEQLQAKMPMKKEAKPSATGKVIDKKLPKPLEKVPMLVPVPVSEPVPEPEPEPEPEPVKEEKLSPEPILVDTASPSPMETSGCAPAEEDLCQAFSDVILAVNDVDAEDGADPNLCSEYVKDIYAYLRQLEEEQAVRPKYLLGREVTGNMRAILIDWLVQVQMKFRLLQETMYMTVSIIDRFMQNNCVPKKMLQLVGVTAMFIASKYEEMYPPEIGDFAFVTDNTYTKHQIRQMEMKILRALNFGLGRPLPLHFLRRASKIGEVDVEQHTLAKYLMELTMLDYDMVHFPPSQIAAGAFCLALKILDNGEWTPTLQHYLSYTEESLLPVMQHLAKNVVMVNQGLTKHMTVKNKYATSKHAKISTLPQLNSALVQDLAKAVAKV
SMILES,Ki [1],Ki [2],GI50 [3],Ki [4],Ki [5],Ki [6],further results
CC(=O)N1CCN(c2ccc(Nc3nccc(-c4c[nH]c5ncccc45)n3)cc2)CC1,91 nM,> 5000 nM,< 1 nM,49 nM,0.1 nM,0.8 nM,–
CCc1nc(C(N)=O)c(Nc2ccc(N3CCC(N4CCN(C)CC4)CC3)c(OC)c2)nc1NC1CCOCC1 [GILTERITINIB],> 5000 nM,> 5000 nM,2 nM,1480 nM,–,–,–
CC(=O)N1CCN(c2ccc(Nc3ncc(C#N)c(-c4cn(C)c5ccccc45)n3)cc2)CC1,1580 nM,1620 nM,30 nM,1120 nM,7 nM,37 nM,–
CN1CCN(c2cccc(Nc3nccc(-c4c[nH]c5ncccc45)n3)c2)CC1,531 nM,142 nM,5 nM,84 nM,2 nM,4 nM,–
CN1CCN(c2cccc(Nc3nccc(-c4cn(C)c5ncccc45)n3)c2)CC1,> 5000 nM,> 5000 nM,24 nM,970 nM,13 nM,40 nM,–
CC(=O)N1CCN(c2ccc(Nc3ncc(C#N)c(-c4c[nH]c5ccccc45)n3)cc2)CC1,4050 nM,426 nM,4 nM,> 5000 nM,0.4 nM,4 nM,–
CN1CCN(c2cccc(Nc3nccc(-c4c[nH]c5cccnc45)n3)c2)CC1,> 5000 nM,> 5000 nM,405 nM,> 5000 nM,20 nM,217 nM,–
CC(=O)N1CCN(c2ccc(Nc3ncc(C#N)c(-c4c(C)[nH]c5ccccc45)n3)cc2)CC1,> 5000 nM,536 nM,390 nM,2170 nM,2 nM,119 nM,–
CC(=O)N1CCN(c2ccc(Nc3nccc(-c4cn(S(=O)(=O)c5ccc(C)cc5)c5ccccc45)n3)cc2)CC1,> 5000 nM,> 5000 nM,1560 nM,> 5000 nM,128 nM,> 5000 nM,–

# Continued, in another order:
Ki [1],Ki [2],GI50 [3],Ki [4],Ki [5],Ki [6],SMILES,further results
727 nM,> 5000 nM,18 nM,> 5000 nM,0.6 nM,1 nM,CC(=O)N1CCCN(c2cccc(Nc3nccc(-c4n[nH]c5ccccc45)n3)c2)CC1,–
> 5000 nM,> 5000 nM,252 nM,> 5000 nM,133 nM,149 nM,CC(=O)N1CCN(c2ccc(Nc3nccc(-c4cn(C)c5ccccc45)n3)cc2)CC1,–
1650 nM,> 5000 nM,17 nM,> 5000 nM,0.2 nM,21 nM,CC(=O)N1CCN(c2ccc(Nc3ncc(C#N)c(-c4n[nH]c5ccccc45)n3)cc2)CC1,Ki [7]: < 0.3 nM; GI50 [8]: 126 nM; Ki [9]: < 0.3 nM; Ki [10]: < 0.3 nM; Ki [11]: < 0.3 nM; Ki [12]: < 0.3 nM; GI50 [13]: 0.4 nM; GI50 [14]: 185 nM; GI50 [15]: > 10000 nM; Ki [16]: < 0.3 nM; GI50 [17]: 17 nM; GI50 [18]: > 10000 nM; GI50 [19]: 3040 nM
51 nM,29 nM,20 nM,31 nM,0.1 nM,0.4 nM,CC(=O)N1CCCN(c2cccc(Nc3nccc(-c4c[nH]c5ncccc45)n3)c2)CC1,–
1760 nM,> 5000 nM,24 nM,> 5000 nM,0.7 nM,1 nM,CC(=O)N1CCCN(c2cccc(Nc3nccc(-c4cnc5n(C)cccc4-5)n3)c2)CC1,–
> 5000 nM,> 5000 nM,420 nM,> 5000 nM,4 nM,32 nM,CC(=O)N1CCN(c2ccc(Nc3nccc(-c4c[nH]c5cccnc45)n3)cc2)CC1,–
> 5000 nM,> 5000 nM,346 nM,> 5000 nM,207 nM,> 5000 nM,CC(=O)N1CCN(c2ccc(Nc3nccc(-c4n[nH]c5ccccc45)n3)cc2)CC1,–
> 5000 nM,> 5000 nM,181 nM,> 5000 nM,274 nM,883 nM,CC(=O)N1CCN(c2ccc(Nc3nccc(-c4nn(C)c5ccccc45)n3)cc2)CC1,–
> 5000 nM,> 5000 nM,33 nM,> 5000 nM,11 nM,22 nM,CC(=O)N1CCN(c2ccc(Nc3nccc(-c4c[nH]c5ccccc45)n3)cc2)CC1,–
> 5000 nM,> 5000 nM,688 nM,> 5000 nM,107 nM,150 nM,CC(=O)N1CCCN(c2cccc(Nc3nccc(-c4c[nH]c5cccnc45)n3)c2)CC1,–
